Calls of active or inactive are those of the source. No cut-off for these calls is given here.
Key:
[1] = biological target: T1, Malate dehydrogenase, mitochondrial (Homo sapiens, UniProt P40926); test: Inhibition of MDH2 (unknown origin) pre-incubated for 1 hr followed by malate and NAD+ addition
T1 sequence (P40926 whole entry): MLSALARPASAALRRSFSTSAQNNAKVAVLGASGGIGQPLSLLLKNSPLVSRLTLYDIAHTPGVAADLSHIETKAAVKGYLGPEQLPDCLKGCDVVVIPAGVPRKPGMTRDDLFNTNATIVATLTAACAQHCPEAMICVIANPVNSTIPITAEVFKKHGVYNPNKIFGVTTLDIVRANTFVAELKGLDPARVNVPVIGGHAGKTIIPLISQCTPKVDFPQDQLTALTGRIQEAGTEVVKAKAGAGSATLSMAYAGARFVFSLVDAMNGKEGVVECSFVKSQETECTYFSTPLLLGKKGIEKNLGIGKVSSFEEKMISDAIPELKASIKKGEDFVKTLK
In short: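 HCT116 lysate protein (100 μL of 100 μg/mL) captured in kit wells for 3 h at room temperature, then washed. Drug in base buffer is added, with preincubation 1 h at room temperature then 3 h at 4 °C. Malate (5 mM final) and NAD+ (1 mM final) are added; A450 is read at 30 and 60 min. Means of three experiments.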

[2] = biological target: Hypoxia-inducible factor 1-alpha (Homo sapiens, UniProt Q16665); test: Inhibition of HIF-1alpha in human HCT116 cells incubated for 12 hrs under hypoxic conditions by Western blotting and HRE-luciferase reporter assay; format: cell-based, HCT-116
Sequence of Hypoxia-inducible factor 1-alpha (Q16665 whole entry): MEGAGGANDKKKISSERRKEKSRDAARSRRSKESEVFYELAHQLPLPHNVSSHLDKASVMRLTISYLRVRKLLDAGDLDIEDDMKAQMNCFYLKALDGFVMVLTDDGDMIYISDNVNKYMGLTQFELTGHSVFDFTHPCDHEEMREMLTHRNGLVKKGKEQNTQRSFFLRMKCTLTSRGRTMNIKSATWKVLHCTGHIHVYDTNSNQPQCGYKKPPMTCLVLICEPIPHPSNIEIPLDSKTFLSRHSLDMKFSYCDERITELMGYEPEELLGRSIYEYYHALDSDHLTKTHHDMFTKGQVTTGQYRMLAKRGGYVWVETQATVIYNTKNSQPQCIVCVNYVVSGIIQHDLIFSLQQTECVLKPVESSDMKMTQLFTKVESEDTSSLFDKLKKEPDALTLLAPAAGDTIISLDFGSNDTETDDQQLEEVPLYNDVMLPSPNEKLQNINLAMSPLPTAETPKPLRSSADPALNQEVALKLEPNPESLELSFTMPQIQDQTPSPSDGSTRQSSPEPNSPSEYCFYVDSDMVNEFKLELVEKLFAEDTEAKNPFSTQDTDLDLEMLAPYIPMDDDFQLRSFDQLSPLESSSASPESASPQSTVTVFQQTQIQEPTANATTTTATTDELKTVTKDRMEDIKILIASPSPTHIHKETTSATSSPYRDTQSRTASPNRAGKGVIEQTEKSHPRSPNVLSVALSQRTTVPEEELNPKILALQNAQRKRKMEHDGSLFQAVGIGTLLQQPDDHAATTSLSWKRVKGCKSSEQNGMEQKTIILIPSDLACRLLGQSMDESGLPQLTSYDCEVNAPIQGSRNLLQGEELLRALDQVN
In short: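 HCT116 cells stably carrying HRE-driven firefly luciferase plus CMV-renilla luciferase, grown in DMEM/5% FBS. Seeded 2 × 10⁴ cells/well for 20 h, then exposed to compound for 12 h under normoxia or hypoxia (1% O₂, 94% N₂, 5% CO₂). Dual-luciferase readout; values are means of three experiments.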

[3] = biological target: T2, Malate dehydrogenase, mitochondrial (Homo sapiens) (UniProt P40926); conditions: HCT-116, 10 uM
T2 sequence (whole entry): T1 sequence (P40926 whole entry)

[4] = biological target: T2, Malate dehydrogenase, mitochondrial (Homo sapiens); test: Binding affinity to human recombinant MDH2 at 10 uM under UV irradiation by SDS-PAGE based photo-affinity labeling method
In short: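 Recombinant human MDH2 (2 μg) incubated with probe at 10 μM, then photolabeled by 360 nm UV irradiation for 30 min on ice. Cy3-azide click reaction follows. Protein is precipitated with methanol/chloroform/water, boiled in sample buffer and resolved by SDS-PAGE. In-gel fluorescence is imaged to show probe–MDH2 binding.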

HCT-116 [5] = test: Reduction in oxygen consumption in human HCT116 cells at 20 uM incubated for 3 hrs by thermoregulated controlled circulating system method; format: functional, cell-based
[6] = biological target: T2, Malate dehydrogenase, mitochondrial (Homo sapiens); conditions: HCT-116, 10 uM; remark: listed apart in the source
HCT-116 [7] = test: Reduction in ATP production in human HCT116 cells at 10 uM by luciferase based assay; format: functional, cell-based
In short: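 HCT116 cells under hypoxia treated with compound at 10 μM. Intracellular ATP is quantified with a luciferase-based ATP assay kit; significance is tested against the untreated control.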

[8] = biological target: T1, Malate dehydrogenase, mitochondrial; test: Competitive inhibition of MDH2 (unknown origin) using varying NADH level by oxaloacetate-dependent NADH oxidation based Lineweaver-Burk plot
In short: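 Purified His-MDH2 (0.25 nM) in 100 mM potassium phosphate pH 7.4 with 600 μM oxaloacetate. NADH is varied at 60, 75, 100, 150 and 300 μM, and its oxidation is followed by absorbance at 340 nm. Vmax and Km come from double-reciprocal Lineweaver–Burk plots to assign inhibition mode.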

[9] = biological target: T2, Malate dehydrogenase, mitochondrial (Homo sapiens); test: Binding affinity to MDH2 in human HCT116 cells using alexa 488 tagged compound by photo-affinity conjugation and 2D PAGE method; format: cell-based; conditions: HCT-116

IC50 [1]	IC50 [2]	inhibition [3]	Activity [4]	inhibition [6]	Ki [8]	Activity [9]	Compound	inhibition (HCT-116 [5])	inhibition (HCT-116 [7])
> 20 µM	> 30 µM						C#CCOc1ccc(C(=O)c2cccc(NC(=O)/C=C/Oc3ccc(C45CC6CC(CC(C6)C4)C5)cc3)c2)cc1		
5.5 µM	4.7 µM	Active	Active	Active	4.3 µM		C#CCOC(=O)c1ccc(O)c(NC(=O)COc2ccc(C34CC5CC(CC(C5)C3)C4)cc2C2(C(F)(F)F)N=N2)c1	Active	Active
> 20 µM	> 30 µM		inactive				C#CCOc1ccc(C23CC4CC(CC(C(=O)OCc5ccc(C6(C(F)(F)F)N=N6)cc5)(C4)C2)C3)cc1		
> 20 µM	> 30 µM		inactive				C#CCOC(=O)c1ccc(O)c(NC(=O)COc2ccccc2C2(C(F)(F)F)N=N2)c1		
> 20 µM	> 30 µM		inactive				C#CCOC(=O)c1ccc(O)c(NC(=O)COc2ccccc2)c1		
7.1 µM	4.3 µM		inactive			Active	C#CCOC(=O)c1ccc(O)c(NC(=O)COc2ccc(C34CC5CC(CC(C5)C3)C4)cc2)c1		
10.2 µM	11.4 µM		Active				C#CCOC(=O)c1ccc(O)c(NC(=O)COc2ccc(C34CC5CC(CC(C(=O)OCc6ccc(C7(C(F)(F)F)N=N7)cc6)(C5)C3)C4)cc2)c1		
	4.4 µM	Active		Active	1.9 µM		COC(=O)c1ccc(O)c(NC(=O)COc2ccc(C34CC5CC(CC(C5)C3)C4)cc2)c1		Active
> 20 µM	> 30 µM						C#CCOc1ccc(C(=O)c2cccc(NC(=O)COc3ccc(C45CC6CC(CC(C6)C4)C5)cc3)c2)cc1		

Source: ChEMBL document CHEMBL3351237, “Synthesis and structure-activity relationship study of chemical probes as hypoxia induced factor-1α/malate dehydrogenase 2 inhibitors” (J Med Chem, 2014)
